Assay outcomes as filed in PubChem.
PGC1a acetyl inh: inhibitors of PGC1a acetylation signal, primary screen, cell-based, U2OS, AlphaScreen, inhibitor mode; AlphaScreen anti-acetyl-lysine; with virally co-expressed GCN5 acetyltransferase; inhibition, % at 15.6 µM; 350,000 tested, 0.17% active; AID 651687, 2012;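 active means every replicate shows inhibition of at least 40%; inconclusive means mean inhibition at least 40% but some replicate below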;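 further: 0% = neutral control wells and 100% = positive control wells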
HIV Env fusion: inhibitors of HIV-1 Env-driven cell-cell fusion, primary screen, HeLa-JRFL effector, CEM21 target cells, luciferase; inhibition, % at 12.3 µM; 360,000 tested, 1.1% active;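 active means mean replicate inhibition score of at least 50 and every replicate individually at or above 50; inconclusive means only one of the two criteria met; inactive means mean below 50 and not all replicates reaching 50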;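 further: 0% = plate neutral controls and 100% = maraviroc near 300 nM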
DENV2 CPE: inhibitors of DENV2 cytopathic effect, primary screen, cell-based, plate reader, single concentration. DENV2-infected cells, cytopathic effect rescue. CPE inhibition, % at 9.99 µM. 350,000 tested, 1.7% active. AID 651640, 2012; in the data active means CPE inhibition above about 20%, passing the limit was not always enough; inconclusive means no clear call, values can overlap the other calls; tested in BHK-21 cells;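 further: 0% = median of neutral control wells and 100% = median of positive control wells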
Ecoli rRNA inh: reduced GFP signal of wild-type E. coli, primary screen, bacterial rRNA inhibitor project, GFP/RFP fluorescence, OD600, single point; E. coli WT GFP vs humanized-ribosome RFP mutants, 24 h; hits give low values; DMSO median 0, no signal -100; GFP signal change (wild-type ribosome), % (test concentration not listed); 350,000 tested, 1.6% active; AID 720706, 2013;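 active means significant combined selectivity score with lowered wild-type GFP, culture density cut under 30%, mutant RFP and density less affected; inactive means any of these conditions unmet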
PglD inh: C. jejuni PglD acetyltransferase inhibitors, primary screen, biochemical, DTNB colorimetric, single point; UDP-N-acetylbacillosamine N-acetyltransferase PglD (Campylobacter jejuni); purified PglD enzyme, DTNB colorimetric CoA detection; inhibition, % at 12.5 µM; 360,000 tested, 0.098% active; in the data active means inhibition above about 16%, passing the limit was not always enough; inconclusive means no clear call, values can overlap the other calls
FN deposit inh: inhibitors of fibronectin matrix deposition, primary screen, AH1F cells, Alexa488-fibronectin fluorescence, plate reader | 350,000 tested, 0.086% active | inhibition, % at 12.6 µM | AH1F fibroblasts, overnight;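 active means mean inhibition across replicates of 30% or more, regardless of how many single replicates reach that level; inconclusive means mean under 30% yet at least half of replicates reach 30%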;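 further: positive control wells lacked labelled fibronectin entirely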
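Assay system: AH1F fibroblasts / Quantity: 10000 cells per well / Medium: DMEM plus 2% serum, read in PBS / Reagent: labelled fibronectin 24 nM / Dosing: single dose, pinned / Times: 1 h cell attachment, overnight exposure to compound and label / Signal: fluorescence, ex 485 nm, em 525 nm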
Starred values were filed as active, the others as inactive; [ ] = another dose, or the depositor's remark. Compounds with a hit are over-represented: about 3.5% of the library has one in this group of screens.

For C[C@@H]1CN([C@H](C)CO)C(=O)Cc2cc(NC(=O)CCC(F)(F)F)ccc2O[C@H]1CN(C)S(=O)(=O)c1cccs1 the results were PGC1a acetyl inh 8, HIV Env fusion -3[16.7 µM], DENV2 CPE 4, Ecoli rRNA inh -3 and PglD inh 4.
For Nc1ncnc2c1ncn2[C@@H]1O[C@H](C(=O)N[C@@H](CCc2ccccc2)C(=O)O)[C@@H](O)[C@H]1O the results were HIV Env fusion 22, DENV2 CPE 28*, Ecoli rRNA inh 8 and FN deposit inh 0.
For COc1ccc(S(=O)(=O)Nc2ccc3c(c2)C(=O)N([C@@H](C)CO)C[C@H](C)[C@H](CN(C)S(=O)(=O)c2ccc(Cl)cc2)O3)cc1 the results were PGC1a acetyl inh 6, HIV Env fusion 39[16.7 µM], DENV2 CPE 15, Ecoli rRNA inh 0 and PglD inh 5.
Cc1ccc(S(=O)(=O)Nc2cccc3c2O[C@@H](CN(C)Cc2ccc(Cl)c(Cl)c2)[C@@H](C)CN([C@H](C)CO)C3=O)cc1 was read as PGC1a acetyl inh 8, HIV Env fusion 87*[16.7 µM] and Ecoli rRNA inh -1.
O=C(Nc1ccccc1)Nc1ccc2c(c1)[C@@H]1C[C@@H](CC(=O)N3CCOCC3)O[C@@H](CO)[C@@H]1O2 was read as PGC1a acetyl inh 5, HIV Env fusion 7[16.7 µM], DENV2 CPE -6, Ecoli rRNA inh 1, PglD inh 5 and FN deposit inh 6.
Cc1ccc(S(=O)(=O)N2CCCCC2)cc1NC(=O)c1cncc(Br)c1 was read as HIV Env fusion 12, DENV2 CPE -5, Ecoli rRNA inh -9 and FN deposit inh -6.
For COc1ccccc1-c1ccc2c(c1)[C@H]1[C@H](CCN1S(=O)(=O)c1ccccc1F)[C@H](CO)N2 the results were PGC1a acetyl inh -10, DENV2 CPE 23*, Ecoli rRNA inh -5, PglD inh 3 and FN deposit inh -2.
For O=C(Nc1ccc(Cc2ccncc2)cc1)c1cccs1 the results were PGC1a acetyl inh 9, HIV Env fusion 14, DENV2 CPE 31*, Ecoli rRNA inh 8 and PglD inh 0.
`O=C(/C=C/c1ccc([N+](=O)[O-])cc1)c1ccccc(=O)c1O` gave PGC1a acetyl inh -7, HIV Env fusion -272, DENV2 CPE inconclusive, Ecoli rRNA inh -14* and FN deposit inh 5.
`CCC(=O)Nc1ccc2c(c1)OC[C@@H](C)NC[C@H](C)[C@@H](OC)CN(C)C2=O` gave HIV Env fusion -27[16.7 µM], DENV2 CPE 28*, Ecoli rRNA inh 2, PglD inh 3 and FN deposit inh -12.
`CCCC#Cc1ccc([C@H]2[C@@H](CO)N3CCCCN(Cc4ccncc4)C[C@H]23)cc1` gave PGC1a acetyl inh -7, DENV2 CPE -25, Ecoli rRNA inh 3 and PglD inh -6.
O=C(C[C@H]1CC[C@@H](NC(=O)Nc2ccc3c(c2)OCO3)[C@H](CO)O1)NCc1ccc(F)cc1 was read as PGC1a acetyl inh -7, HIV Env fusion -2[16.7 µM], DENV2 CPE 10, Ecoli rRNA inh -1 and PglD inh 0.
O=c1oc(-c2ccccc2NS(=O)(=O)c2ccccc2)nc2ccccc12 was read as PGC1a acetyl inh 9 and PglD inh 1.
For C[C@H](CO)N1C[C@H](C)[C@@H](CN(C)C(=O)CN(C)C)Oc2ncc(C#CC(C)(C)O)cc2C1=O the results were PGC1a acetyl inh 3, HIV Env fusion 4[16.7 µM], DENV2 CPE -10, Ecoli rRNA inh 8 and PglD inh 10.
Screening O=C(Nc1cccc(F)c1)N[C@@H]1CC[C@H](CCNS(=O)(=O)c2cccc(Cl)c2)O[C@H]1CO returned PGC1a acetyl inh 3, HIV Env fusion 67*[16.7 µM], DENV2 CPE 3, Ecoli rRNA inh -6 and PglD inh -167.
